Pf Dd2 growth: P. falciparum Dd2 growth inhibitors, primary screen, SYBR Green fluorescence, single dose replicates; activity change, % at 10 µM; 72 h; stronger effect = lower value; 94,000 tested, 2.3% active; in the data active = activity change below about -80%; inconclusive = no clear call, values can overlap the other calls
IDH1 R132H inh: inhibitors of IDH1 R132H reductase, primary screen, biochemical, plate reader, single point | Isocitrate dehydrogenase [NADP] cytoplasmic (Homo sapiens), O75874 | diaphorase/resazurin fluorescence, 60 min | inhibition, % at 10 µM | 70,000 tested, 0.18% active; in the data active = inhibition above about 34%; inconclusive = no clear call, values can overlap the other calls; inactive = below about 11%
Target sequence (O75874 whole entry R132H): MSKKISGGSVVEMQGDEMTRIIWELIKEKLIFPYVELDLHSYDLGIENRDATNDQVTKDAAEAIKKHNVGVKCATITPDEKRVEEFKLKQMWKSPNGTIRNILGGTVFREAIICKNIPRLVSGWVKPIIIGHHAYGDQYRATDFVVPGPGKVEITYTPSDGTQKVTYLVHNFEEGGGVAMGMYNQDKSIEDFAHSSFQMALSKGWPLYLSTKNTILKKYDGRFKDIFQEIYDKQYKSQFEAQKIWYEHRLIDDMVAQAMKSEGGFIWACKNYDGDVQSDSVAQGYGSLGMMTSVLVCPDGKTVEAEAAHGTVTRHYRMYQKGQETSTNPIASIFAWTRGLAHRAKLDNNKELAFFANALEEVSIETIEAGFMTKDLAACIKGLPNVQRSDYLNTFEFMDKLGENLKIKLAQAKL
T cruzi growth-1: T. cruzi intracellular proliferation inhibitors, primary screen, cell-based, beta-gal Tulahuen parasites, NIH3T3 host, luminescence. T. cruzi beta-gal in NIH3T3, GalScreen luminescence, 90 h. inhibition, % at 8.34 µM. 77,000 tested, 5.9% active;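 active = mean inhibition above about 93%, with at least 55% of replicates each passing it, limit read from the data, passing the limit was not always enough; inconclusive = only one of those two conditions holds; inactive = neither condition holds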
GASC1 inh: inhibitors of GASC-1 (KDM4C) histone demethylase, primary screen, biochemical, single concentration HTS | Lysine-specific demethylase 4C (Homo sapiens), Q9H3R0 | 96,000 tested, 0.15% active | GST-KDM4C 2-372, H3K9me3 peptide, LANCE TR-FRET | inhibition, % at 12.5 µM;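 active = mean replicate inhibition above about 25%, with at least 55% of replicates also reaching it, limit read from the data, passing the limit was not always enough; inconclusive = only one of those two conditions met; inactive = neither condition met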
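System: N-terminal GST-fused human GASC-1 (KDM4C) fragment, residues 2-372; amount: enzyme final amount 10 nM; incubation: reaction 30 min RT, detection step 1 h RT; medium: HEPES buffer, pH 7.5, plus ascorbate; technique: LANCE TR-FRET, Eu antibody, ULight-streptavidin, EDTA, ex 340 nm, em 618/671 nm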
T cruzi growth-2: T. cruzi intracellular proliferation inhibitors, confirmation, cell-based, NIH3T3 host, beta-gal parasite, luminescence, cherry-pick; shares compounds with T cruzi growth-1; T. cruzi beta-gal in NIH3T3, GalScreen luminescence, 90 h; inhibition, % at 8.35 µM; 5,600 tested, 72% active;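 active = mean replicate inhibition above about 95% and at least 55% of replicates individually reaching it, limit read from the data; inconclusive = only one of the two criteria is met; inactive = neither criterion is met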
T cruzi growth-3: inhibitors of intracellular T. cruzi replication, confirmation, NIH3T3 host cells, beta-gal parasites, cherry-pick, set 2; shares compounds with T cruzi growth-1; T. cruzi beta-gal in NIH3T3, GalScreen luminescence, 90 h; inhibition, % at 2.09 µM; 5,600 tested, 21% active; AID 651740, 2012;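 active = mean inhibition above about 95%, with at least 55% of replicates also reaching it, limit read from the data; inconclusive = meets just one of the two conditions; inactive = meets neither condition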
NIH3T3 tox: cytotoxicity in mouse NIH/3T3 fibroblasts, confirmation, cytotoxicity control for T. cruzi proliferation inhibitor project, cell-based, cherry-pick, single point. NIH/3T3 viability, CellTiter-Glo ATP luminescence, 90 h. cytotoxicity (signal decrease), % at 8.35 µM. shares compounds with T cruzi growth-1. 5,600 tested, 14% active;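 active = mean signal decrease across replicates above about 35% based on untreated-well scatter, with enough replicates individually passing, limit read from the data; inconclusive = no rule stated though some were filed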
3T3 cytotox 2: NIH/3T3 fibroblast cytotoxicity, confirmation, cytotoxicity control, cell-based, cherry-pick, single point, set 2; shares compounds with T cruzi growth-1; inhibition, % at 24.9 µM; 5,600 tested, 56% active; NIH/3T3 viability, CellTiter-Glo ATP luminescence, 90 h;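 active = mean loss of cell viability signal at or above a set limit, and enough replicates individually reaching it; inconclusive = meets only the mean limit or only the replicate share; inactive = meets neither condition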
A number is an active result; - = inactive; ? = inconclusive; . = no result shown. Shown are actives, neighbours in structure and some others; about 5.9% of the full set was active somewhere.

SMILES	Pf Dd2 growth	IDH1 R132H inh	T cruzi growth-1	GASC1 inh	T cruzi growth-2	T cruzi growth-3	NIH3T3 tox	3T3 cytotox 2
C[C@H](CO)N1C[C@H](C)[C@@H](CN(C)Cc2ccc3c(c2)OCO3)Oc2c(NC(=O)c3ccncc3)cccc2C1=O	-	-	99	-	104	-	-	35
CCCC#Cc1ccc2c(c1)O[C@H](CN(C)C(=O)C1CCC1)[C@H](C)CN([C@@H](C)CO)S2(=O)=O	-	-	98	-	107	-	-	45
Cc1ccc2c(c1)NC(C(F)(F)F)(C(F)(F)F)NC2=O	.	-	.	.	.	.	.	.
CC(C)CC#Cc1ccc2c(c1)O[C@H](CN(C)Cc1ccccc1)[C@H](C)CN([C@H](C)CO)S2(=O)=O	-	-	104.0	-	-	108.8	-	105.1
COc1ccc(CN(C)C[C@@H]2Oc3ccc(NS(=O)(=O)c4ccc(C)cc4)cc3CC(=O)N([C@H](C)CO)C[C@H]2C)cc1	-	-	110	-	114	106	-	-
CC(=O)Nc1ccccc1C(=O)OCc1cccc(C(=O)c2ccccc2)c1	.	-	.	.	.	.	.	.
COc1ccc(-n2nnnc2SCC(=O)Nc2cc(C)c(Cl)cc2OC)cc1	.	-	.	.	.	.	.	.
N#Cc1cccc(-c2ccc3c(c2)[C@@H]2[C@@H](CCN2S(=O)(=O)c2ccccc2F)[C@@H](CO)N3)c1	-	.	107	-	99	105	-	73
Cc1ccc(CN2C(=O)C(O)(CC(=O)c3cccc(N)c3)c3cc(Cl)ccc32)cc1 (stereo not given)	.	-	.	.	.	.	.	.
CN1C(=O)c2cc(NC(=O)c3ccc(F)c(F)c3)ccc2OC[C@@H]2O[C@@H](CC(=O)N[C@@H]3CCN(Cc4ccccc4)C3)CC[C@@H]21	.	.	112	-	102	-	-	39
Cc1cccc(-c2ccc([C@H]3[C@H](CO)N4CCCCN(Cc5ccncc5)C[C@@H]34)cc2)c1	-	.	?	-	101.4	-	-	105.4
COc1cccc(NC(=O)N(C)C[C@@H]2Oc3cc(-c4ccccc4F)ccc3S(=O)(=O)N([C@H](C)CO)C[C@H]2C)c1	-	.	-	-	.	.	.	.
CC(=O)CCc1ccc(Oc2ccc(C(F)(F)F)cn2)cc1	.	-	.	.	.	.	.	.
COc1cc([C@H]2c3cc(O)c(OC)cc3C[C@@](O)(CO)[C@@H]2CO)ccc1O	.	-	.	.	.	.	.	.
C[C@H](CO)N1C[C@H](C)[C@@H](CN(C)Cc2ccc(-c3ccccc3)cc2)Oc2ccc(NS(=O)(=O)c3ccc(Cl)cc3)cc2C1=O	-	.	-	-	.	.	.	.
C[C@H](CO)N1C[C@H](C)[C@H](CN(C)C(=O)CC2CC2)Oc2cc(C#CCC3CCCC3)ccc2S1(=O)=O	-	-	121	-	99	-	-	104
COc1ccc(S(=O)(=O)N(C)C[C@H]2Oc3cc(C#CC4CCCC4)ccc3S(=O)(=O)N([C@@H](C)CO)C[C@H]2C)cc1	-	-	-	-	.	.	.	.
COc1ccc(S(=O)(=O)Nc2ccc3c(c2)C(=O)N([C@@H](C)CO)C[C@@H](C)[C@@H](CN(C)S(=O)(=O)c2ccc(C)cc2)OCCCC[C@H](C)O3)cc1	-	-	.	-	.	.	.	.
CCn1c(SCC(=O)Nc2ccccc2Br)nnc1-c1ccccc1	.	-	.	.	.	.	.	.
COc1cccc(C#Cc2ccc3c(c2)[C@H]2[C@H](CCN2S(=O)(=O)c2ccccc2)[C@H](CO)N3)c1	-	.	105	-	108	-	-	-
